Screening results deposited in PubChem BioAssay by Broad Institute.
Shown are actives, neighbours in structure and some others; about 5.9% of the full set was active somewhere.
T cruzi growth-1: blocks T. cruzi growth in NIH3T3 culture | T. cruzi beta-gal in NIH3T3, GalScreen luminescence, 90 h | inhibition, % at 8.34 µM | hit rate 5.9% among 77,000 | AID 624255;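 active = mean inhibition above about 93%, with at least 55% of replicates each passing it, limit read from the data, passing the limit was not always enough; inconclusive = only one of those two conditions holds; inactive = neither condition holds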
GASC1 inh: inhibitors of human demethylase GASC-1 KDM4C | Q9H3R0 | GST-KDM4C 2-372, H3K9me3 peptide, LANCE TR-FRET | inhibition, % at 12.5 µM | hit rate 0.15% among 96,000 | AID 720574;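 active = mean replicate inhibition above about 25%, with at least 55% of replicates also reaching it, limit read from the data, passing the limit was not always enough; inconclusive = only one of those two conditions met; inactive = neither condition met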
Target sequence (Q9H3R0 2-372 limits assumed): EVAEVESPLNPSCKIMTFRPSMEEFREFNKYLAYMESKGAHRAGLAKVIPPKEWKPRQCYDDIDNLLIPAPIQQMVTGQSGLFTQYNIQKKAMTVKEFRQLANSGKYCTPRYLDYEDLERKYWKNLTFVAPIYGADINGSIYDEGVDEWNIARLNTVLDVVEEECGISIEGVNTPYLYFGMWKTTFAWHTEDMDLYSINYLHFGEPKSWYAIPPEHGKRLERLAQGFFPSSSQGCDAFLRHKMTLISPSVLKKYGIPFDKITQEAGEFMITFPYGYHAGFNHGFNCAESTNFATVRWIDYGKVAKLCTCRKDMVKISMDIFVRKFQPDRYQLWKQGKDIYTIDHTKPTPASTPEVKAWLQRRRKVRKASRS
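Test system: N-terminal GST-fused human GASC-1 (KDM4C) fragment, residues 2-372; quantity: GASC-1 enzyme at 10 nM final in reaction; dosing: single dose; schedule: 30 min demethylation and 1 h detection at room temperature; signal: LANCE TR-FRET, excitation 340 nm, emissions 618 and 671 nm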
IDH1 mut inh: IDH1 R132H (human) inhibition; hit rate 0.18% among 70,000; inhibition, % at 10 µM; IDH1 R132H reductase, diaphorase/resazurin fluorescence, 60 min; O75874; in the data active = inhibition above about 34%; inconclusive = no clear call, values can overlap the other calls; inactive = below about 11%;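 note: 0% = DMSO and 100% = no enzyme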
Pf Dd2 growth: P. falciparum Dd2 growth inhibition; SYBR Green, 72 h; stronger effect = lower value; activity change, % at 10 µM; hit rate 2.3% among 94,000; AID 1159554; in the data active = activity change below about -80%; inconclusive = no clear call, values can overlap the other calls
T cruzi growth-2: Trypanosoma cruzi proliferation inhibition; shares compounds with T cruzi growth-1; T. cruzi beta-gal in NIH3T3, GalScreen luminescence, 90 h; inhibition, % at 8.35 µM; hit rate 72% among 5,600; AID 651739;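 active = mean replicate inhibition above about 95% and at least 55% of replicates individually reaching it, limit read from the data; inconclusive = only one of the two criteria is met; inactive = neither criterion is met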
T cruzi growth-3: inhibitors of T. cruzi proliferation; shares compounds with T cruzi growth-1; T. cruzi beta-gal in NIH3T3, GalScreen luminescence, 90 h; inhibition, % at 2.09 µM; hit rate 21% among 5,600; AID 651740;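 active = mean inhibition above about 95%, with at least 55% of replicates also reaching it, limit read from the data; inconclusive = meets just one of the two conditions; inactive = meets neither condition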;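 note: plate controls were neutral control median for no effect and positive control median for full effect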
NIH3T3 tox: NIH/3T3 (mouse) viability loss. shares compounds with T cruzi growth-1. NIH/3T3 viability, CellTiter-Glo ATP luminescence, 90 h. hit rate 14% among 5,600. cytotoxicity (signal decrease), % at 8.35 µM;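 active = mean signal decrease across replicates above about 35% based on untreated-well scatter, with enough replicates individually passing, limit read from the data; inconclusive = no rule stated though some were filed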;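 note: 0% = median of neutral control wells and 100% = median of positive control wells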
NIH3T3 tox 2: kills mouse NIH/3T3 fibroblasts | shares compounds with T cruzi growth-1 | NIH/3T3 viability, CellTiter-Glo ATP luminescence, 90 h | inhibition, % at 24.9 µM | hit rate 56% among 5,600 | AID 651744;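 active = mean loss of cell viability signal at or above a set limit, and enough replicates individually reaching it; inconclusive = meets only the mean limit or only the replicate share; inactive = meets neither condition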;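 note: 0% = median of neutral control wells and 100% = median of positive control wells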
An asterisk follows results filed as active; u = inconclusive; x = not tested or not shown.

SMILES	T cruzi growth-1	GASC1 inh	IDH1 mut inh	Pf Dd2 growth	T cruzi growth-2	T cruzi growth-3	NIH3T3 tox	NIH3T3 tox 2
C[C@@H]1CCCCO[C@@H](CN(C)Cc2ccc(Cl)c(Cl)c2)[C@@H](C)CN([C@H](C)CO)C(=O)c2cc(NC(=O)CCC(F)(F)F)ccc2O1	u	x	x	-20	108*	82	-5	-18
CCCC#Cc1ccc2c(c1)O[C@@H](CN(C)C(=O)c1ccccc1F)[C@@H](C)CN([C@H](C)CO)S2(=O)=O	66	-1	1	-77	x	x	x	x
C[C@@H]1CCCCO[C@H](CN(C)S(=O)(=O)c2ccc(Cl)cc2)[C@H](C)CN([C@H](C)CO)C(=O)c2cc(NS(=O)(=O)c3ccc(Cl)cc3)ccc2O1	108*	1	2	-66	101*	116*	10	-15
Cn1cnc(S(=O)(=O)N2CCCCN3[C@H](CO)[C@@H](c4ccc(-c5cccc(F)c5)cc4)[C@@H]3C2)c1	103*	-1	x	41	104*	1	22	64*
COc1ccc(OC)c(NC(=O)CN(c2ccc(Br)c(C)c2)S(C)(=O)=O)c1	x	x	0	x	x	x	x	x
COc1ccccc1NC(=O)N1CC[C@@H]2[C@H]1c1cc(C#Cc3ccc(F)cc3)ccc1N(C)[C@@H]2CO	u	-1	x	-32	99*	111*	2	12
COc1ccc2c3c(n(C)c2c1)[C@@H](CO)N(Cc1ccncc1)CC31CCN(C(=O)C2CC2)CC1	x	x	x	19	x	x	x	x
O=C(NO)c1cccc(C(=O)N/N=C/c2ccc(N3CCCC3)cc2)c1	x	x	0	x	x	x	x	x
COC(=O)c1ccn(COc2ccccc2Cl)n1	x	x	0	x	x	x	x	x
COc1ccc(OC)c(C(=O)CCC(=O)Nc2ccc(Cl)cc2)c1	x	x	-1	x	x	x	x	x
C[C@H]1CN([C@@H](C)CO)C(=O)c2c(c3ccccc3n2C)-c2ccccc2CO[C@@H]1CN(C)S(=O)(=O)c1ccccc1C#N	89	x	x	-77	x	x	x	x
CC(C)CC#Cc1ccc2c(c1)O[C@H](CN(C)CC1CCOCC1)[C@@H](C)CN([C@H](C)CO)S2(=O)=O	120	0	-3	-59	x	x	x	x
C[C@H]1CN([C@@H](C)CO)S(=O)(=O)c2ccc(-c3ccccc3)cc2O[C@@H]1CN(C)C(=O)Nc1ccccc1F	-40	1	0	-79	x	x	x	x
C[C@@H]1CCCCO[C@H](CN(C)C(=O)Nc2cccc3ccccc23)[C@H](C)CN([C@@H](C)CO)C(=O)c2cc(NC(=O)Cc3ccccc3)ccc2O1	107*	-3	3	-75	103*	57	0	-7
CCC(Sc1nncn1C)C(=O)Nc1ccc([N+](=O)[O-])cc1 (stereo not drawn)	x	x	0	x	x	x	x	x
COc1ccc(CCNC(=O)C2OCCc3ccccc32)cc1OC (stereo not drawn)	x	x	0	x	x	x	x	x
C[C@H](CO)N1C[C@H](C)[C@@H](CN(C)C(=O)Nc2ccccc2)Oc2ccc(NC(=O)Nc3ccc4c(c3)OCO4)cc2CC1=O	6	4	1	6	x	x	x	x
O=C(C[C@@H]1CC[C@H]2[C@@H](COC[C@@H](O)CN2C(=O)Nc2cccc(Cl)c2)O1)N1CCCCC1	95*	-2	x	-6	64	16	-2	15
Cc1nnc(SCC(=O)n2c3c(c4ccccc42)CCCC3)n1C	x	x	0	x	x	x	x	x
COc1ccc(S(=O)(=O)N(C)C[C@@H]2OCCCC[C@H](C)Oc3ccc(NC(=O)Nc4ccc(C(F)(F)F)cc4)cc3C(=O)N([C@@H](C)CO)C[C@@H]2C)cc1	97*	-1	2	-79	111*	115*	27	4
C[C@H]1CN([C@@H](C)CO)S(=O)(=O)c2ccc(-c3ccccc3)cc2O[C@H]1CN(C)CC1CC1	112*	1	-2	-66	81	43	28	79*
COc1ccccc1C#Cc1ccc2c(c1)[C@H]1[C@H](CCN1C(=O)c1ccccc1)[C@H](CO)N2	100*	-2	x	-4	106*	84	31	83*
C[C@H](CO)N1C[C@H](C)[C@H](CN(C)Cc2cccc(C(=O)O)c2)Oc2cc(C3=CCCCC3)ccc2S1(=O)=O	50	2	x	-31	x	x	x	x
COc1ccc(C#Cc2cccc(-c3nc(C(=O)NCCCN4CCOCC4)cc4c3[C@@H](CCO)N(S(=O)C(C)(C)C)C4)c2)cc1OC (stereo partly drawn)	62	-2	x	x	x	x	x	x
Cc1ccc(S(=O)(=O)N2C[C@H](O)COC[C@@H]3O[C@H](CC(=O)N[C@@H]4CCN(Cc5ccccc5)C4)CC[C@H]32)cc1	68	1	x	-19	x	x	x	x
SMILES	T cruzi growth-1	GASC1 inh	IDH1 mut inh	Pf Dd2 growth	T cruzi growth-2	T cruzi growth-3	NIH3T3 tox	NIH3T3 tox 2
C[C@H](CO)N1C[C@H](C)[C@H](CN(C)S(C)(=O)=O)Oc2cc(C#CC3CCCC3)ccc2S1(=O)=O	u	5	x	3	100*	35	27	66*
C[C@@H]1CCCCO[C@@H](CN(C)C(=O)Cc2ccccc2)[C@H](C)CN([C@@H](C)CO)C(=O)c2cc(NS(=O)(=O)c3ccc(Cl)cc3)ccc2O1	100*	0	x	6	106*	74	3	47
C[C@@H]1CN([C@@H](C)CO)S(=O)(=O)c2ccc(C#Cc3ccccn3)cc2O[C@H]1CN(C)Cc1ccc(F)cc1	128*	-26	0	-47	97*	u	50*	39*
Cc1nonc1OCCNc1cc(N2CCCC2)ccc1[N+](=O)[O-]	x	x	0	x	x	x	x	x
CC(C)CC#Cc1ccc2c(c1)O[C@@H](CN(C)C(=O)C1CCCCC1)[C@H](C)CN([C@H](C)CO)S2(=O)=O	114*	4	-9	-66	100*	112*	-2	104*
C[C@@H]1CN([C@@H](C)CO)C(=O)c2cccc(NC(=O)Nc3ccc(C(F)(F)F)cc3)c2O[C@H]1CN(C)Cc1ccc(Oc2ccccc2)cc1	126*	0	-1	12	109*	102*	-1	99*
C[C@H]1CN([C@@H](C)CO)C(=O)Cc2cc(N(C)C)ccc2O[C@@H]1CN(C)Cc1ccc(Cl)c(Cl)c1	128*	1	0	-30	116*	61	3	101*
